Data as given in ChEMBL document CHEMBL1124689, “Thienylpyrazoloquinolines with high affinity to benzodiazepine receptors: continuous shift from inverse agonist to agonist properties depending on the size of the alkyl substituent” (J Med Chem, 1989).
Active and inactive are the calls of the source. The rule behind the calls is not given here.

What was measured:
[1] = target: GABA-A receptor; anion channel; assay: Displacing potential to [3H]diazepam binding to benzodiazepine receptor in Wistar rat cerebral cortex; assay type: tissue-based
Mus musculus [2] = species on record: Mus musculus; assay: Agonist activity was evaluated by inhibition of the PTZ-induced convulsions at a PTZ dose of 125 mg/ kg; assay type: functional; conditions: PTZ 125 mg/kg
Summary of the method: (§1)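 Male mice, groups of 8–16; test compound given iv, then immediately PTZ 125 mg/kg sc (convulsive dose). Endpoint: prevention of tonic convulsions and death over 2 h; dose protecting 50% computed by probit method with 95% confidence limits; partial activity given as percentage of animals affected at a stated dose.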

Mus musculus [3] = assay: Inverse agonist activity was evaluated by potentiation of the pentylenetetrazole (PTZ) (75 mg/kg) induced convulsions; assay type: functional
Summary of the method: (§2)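 Male mice, groups of 8–16, given test compound iv and immediately challenged with subconvulsive PTZ (75 or 90 mg/kg sc). Tonic convulsions and death recorded over 2 h; dose producing effect in 50% derived by probit method with 95% confidence limits, or percentage of animals affected at a single dose.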

Mus musculus [4] = assay: Inverse agonist activity was evaluated by potentiation of the pentylenetetrazole (PTZ) (90 mg/kg) induced convulsions; assay type: functional; summary of the method: as §2
Mus musculus [5] = species on record: Mus musculus; assay: Agonist activity was evaluated by inhibition of the PTZ-induced convulsions at a PTZ dose of 125 mg/ kg; inactive to 10; assay type: functional, organism-based; design: dose 125 mg/ kg; summary of the method: as §1
Mus musculus [6] = assay: Inverse agonist activity was evaluated by potentiation of the pentylenetetrazole (PTZ) (90 mg/kg) induced convulsions; inactive to 10; assay type: functional, organism-based; summary of the method: as §2
Mus musculus [7] = assay: Inverse agonist activity was evaluated by potentiation of the pentylenetetrazole (PTZ) (75 mg/kg) induced convulsions; inactive to 10; assay type: functional, organism-based; summary of the method: as §2
Mus musculus [8] = assay: Inhibition to produce tonic convulsions and death in mice after administration of 10 mg/kg intravenously; assay type: functional; conditions: route intravenous
Summary of the method: (§3)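 Proconvulsant (inverse agonist) assay in groups of 8–16 male mice. Each mouse received the compound iv and was immediately challenged with a sub-convulsive dose of pentylenetetrazole sc, either 75 or 90 mg/kg. Animals were watched for 2 h for tonic convulsions and death. The value is the percentage of animals affected at the stated dose.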

Mus musculus [9] = assay: Inhibition of tonic convulsions and death in mice after administration of 2.5 mg/kg of compound intravenously; assay type: functional; conditions: route intravenous; summary of the method: as §3

Row | Compound | Ki [1] [nM] | ED50 (Mus musculus [2]) [mg/kg] | ED50 (Mus musculus [4]) [mg/kg] | also measured
1 | CCc1csc(-n2[nH]c3c(cnc4cc(C)ccc43)c2=O)c1 | 0.6 | 5.15 | – | –
2 | CCOC(=O)c1cc2c(cn1)[nH]c1ccccc12 | – | – | 0.46 | ED50 (Mus musculus [3]): 1 mg/kg
3 | Cc1ccc2c(c1)ncc1c(=O)n(-c3csc(C)c3)[nH]c12 | 0.32 | – | 0.13 | ED50 (Mus musculus [3]): 0.47 mg/kg
4 | CCCc1cc(-n2[nH]c3c(cnc4cc(C)ccc43)c2=O)cs1 | 1.04 | – | – | ED50 (Mus musculus [5]): inactive; ED50 (Mus musculus [6]): inactive
5 | Cc1ccc2c(c1)ncc1c(=O)n(-c3ccsc3)[nH]c12 | 0.73 | – | 0.14 | ED50 (Mus musculus [3]): 0.43 mg/kg
6 | O=C1C2C=Nc3ccccc3C2=NN1c1ccccc1 (centres undefined) [CGS-8216] | – | – | 0.2 | ED50 (Mus musculus [7]): inactive
7 | CN1C(=O)CN=C(c2ccccc2)c2cc(Cl)ccc21 [DIAZEPAM] | – | 0.15 | – | –
8 | O=C1C2C=Nc3ccccc3C2=NN1c1ccc(Cl)cc1 (centres undefined) [CGS-9896] | – | 0.07 | – | –
9 | Cc1ccc2c(c1)ncc1c(=O)n(-c3ccc(C)s3)[nH]c12 | 0.32 | 0.16 | – | –
10 | CCc1cc(-n2[nH]c3c(cnc4cc(C)ccc43)c2=O)cs1 | 0.41 | – | – | ED50 (Mus musculus [7]): inactive; inhibition in vivo at 10 mg/kg (Mus musculus [8]): 50%
11 | Cc1ccc2c(c1)ncc1c(=O)n(-c3cccs3)[nH]c12 | 0.41 | – | 0.57 | inhibition in vivo at 2.5 mg/kg (Mus musculus [9]): 62.5%
12 | CCCCc1ccc(-n2[nH]c3c(cnc4cc(C)ccc43)c2=O)s1 | 1.48 | 0.22 | – | –
13 | CCc1ccc(-n2[nH]c3c(cnc4cc(C)ccc43)c2=O)s1 | 1.02 | 0.32 | – | –
14 | CCCc1csc(-n2[nH]c3c(cnc4cc(C)ccc43)c2=O)c1 | 1.01 | 3.54 | – | –
15 | Cc1csc(-n2[nH]c3c(cnc4cc(C)ccc43)c2=O)c1 | 0.48 | – | 5.15 | ED50 (Mus musculus [7]): inactive
